In ChEMBL document CHEMBL1129633, “Synthesis and pharmacological testing of dequalinium analogues as blockers of the apamin-sensitive Ca(2+)-activated K+ channel: variation of the length of the alkylene chain” (J Med Chem, 1996):

Experiments:
Rattus norvegicus [1] = species on record: Rattus norvegicus; assay: Compound was tested for its ability to inhibit the after hyperpolarization which follows the action potential in rat sympathetic neurons.; type: functional, organism-based; conditions: Sympathetic neuron
In short: (§1)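 Cultured neurons (3-10 days in culture); action potentials evoked every 5 s by depolarizing current pulses; drugs applied at known concentration in continuously flowing bath. AHP amplitude measured with and without compound for percent inhibition. Dequalinium tested on every cell; EMR = ratio of concentrations of compound and dequalinium giving 50% AHP inhibition in the same experiment. IC50 and EMR from simultaneous nonlinear least-squares Hill fits; each concentration tested on at least three neurons.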

Rattus norvegicus [2] = species on record: Rattus norvegicus; assay: The equieffective molar ratio of the concentrations of the test compound and after hyperpolarization (AHP); type: functional
Rattus norvegicus [3] = species on record: Rattus norvegicus; assay: The equieffective molar ratio of the concentrations of the test compound and dequalinium that cause 50% inhibition of the after hyper polarization (AHP); type: functional; in short: as §1

SMILES	IC50 (Rattus norvegicus [1])	EMR (Rattus norvegicus [2])	EMR (Rattus norvegicus [3])
Nc1cc[n+](CCC[n+]2ccc(N)c3ccccc32)c2ccccc12	4.5 µM	8.3	
Nc1cc[n+](CCCCCCCCCC[n+]2ccc(N)c3ccccc32)c2ccccc12			1.3
Nc1cc[n+](CCCC[n+]2ccc(N)c3ccccc32)c2ccccc12	1.8 µM		3.2
Nc1cc[n+](CCCCCCCC[n+]2ccc(N)c3ccccc32)c2ccccc12	2 µM		2.1

The remaining compounds from weak to strong by IC50 (Rattus norvegicus [1]), led by results:

IC50 (Rattus norvegicus [1])	SMILES	EMR (Rattus norvegicus [2])	EMR (Rattus norvegicus [3])
2 µM	Nc1cc[n+](CCCCCC[n+]2ccc(N)c3ccccc32)c2ccccc12		1.8
1.7 µM	Nc1cc[n+](CCCCCCCCCCCC[n+]2ccc(N)c3ccccc32)c2ccccc12		1.8
1 µM	Nc1cc[n+](CCCCC[n+]2ccc(N)c3ccccc32)c2ccccc12		1
0.9 µM	Cc1cc(N)c2ccccc2[n+]1CCCCCCCCCC[n+]1c(C)cc(N)c2ccccc21.[Cl-].[Cl-] [DEQUALINIUM CHLORIDE]	1	
